One block for each molecule: values may come before it. Calls of active or inactive are those of the source. The rule behind the calls is not given here.
Experiments:
[1] = molecular target: T1, Muscarinic acetylcholine receptor M2 (Homo sapiens, UniProt P08172); assay: (§1) Competitive antagonist activity at human muscarinic acetylcholine receptor M2 expressed in HEK293 cells coexpressing HA tagged Galpha-protein qi5 assessed as inhibition of 0.1 uM carbachol-induced IP1 accumulation preincubated for 30 mins followed by carbachol addition measured after 1 hr by HTRF assay; type: functional, cell-based
T1 sequence (P08172 whole entry): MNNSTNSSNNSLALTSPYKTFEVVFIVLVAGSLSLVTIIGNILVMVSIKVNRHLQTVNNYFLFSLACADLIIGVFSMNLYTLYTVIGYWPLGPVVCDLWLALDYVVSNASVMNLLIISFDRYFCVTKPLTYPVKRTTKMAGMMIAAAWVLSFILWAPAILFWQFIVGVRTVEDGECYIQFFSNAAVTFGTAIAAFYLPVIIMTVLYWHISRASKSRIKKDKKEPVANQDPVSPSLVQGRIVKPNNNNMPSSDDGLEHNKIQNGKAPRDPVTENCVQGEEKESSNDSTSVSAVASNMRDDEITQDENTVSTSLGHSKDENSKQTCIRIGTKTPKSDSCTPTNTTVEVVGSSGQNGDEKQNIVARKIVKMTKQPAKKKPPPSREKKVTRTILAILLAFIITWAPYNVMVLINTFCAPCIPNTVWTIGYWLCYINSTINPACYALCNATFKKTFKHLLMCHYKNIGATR
Outline: (§2)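 HEK-293 transiently cotransfected with human M2R and Gαqi5-HA. Cells preincubated 30 min with antagonist, then carbachol added (final 0.1, 0.3, 1 or 10 μM), 1 h at 37 °C. IP1 detected by HTRF (620/670 nm emission, 330 nm excitation). At least four independent experiments, each in duplicate.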

[2] = molecular target: T2, Muscarinic acetylcholine receptor M2 (Homo sapiens) (UniProt P08172); assay: as §1; type: functional, cell-based; outline: as §2
T2 sequence (whole entry): T1 sequence (P08172 whole entry)

[3] = molecular target: T1, Muscarinic acetylcholine receptor M2; assay: Displacement of [3H]UR-AP060 from human muscarinic acetylcholine receptor M2 expressed in CHOK9 cell homogenate after 3 hrs by liquid scintillation counting assay
[4] = molecular target: T2, Muscarinic acetylcholine receptor M2 (Homo sapiens); assay: Agonist activity at human muscarinic acetylcholine receptor M2 expressed in HEK293 cells coexpressing HA tagged Galpha-protein qi5 assessed as induction of IP1 accumulation measured after 1 hr by HTRF assay; type: functional, cell-based
Outline: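 HEK-293 transiently cotransfected with human M2R and Gαqi5-HA, seeded 24 h before assay (10000 cells/well). Compounds in stimulation buffer (1 pM–100 μM final) 1 h at 37 °C; IP1 read by HTRF (620/670 nm, excitation 330 nm) after 60 min with detection reagents at rt. Duplicate, three experiments, carbachol as reference.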

[5] = molecular target: T2, Muscarinic acetylcholine receptor M2 (Homo sapiens); assay: (§3) Binding affinity to human muscarinic acetylcholine receptor M2 expressed in live adherent CHOK9 cells after 2 hrs by liquid scintillation counting assay; type: cell-based; conditions: tested as the 3H-labelled form
Outline: (§4)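 Live adherent CHO-hM2 cells in L15 medium with 1% BSA, 23 ± 1 °C, 2 h incubation. Competition at 2 nM radioligand; additional 4, 8, 15 and 30 nM in W84 experiments. […] Saturation data fitted one-site; competition by four-parameter logistic fits; at least three experiments in triplicate.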

[6] = molecular target: T2, Muscarinic acetylcholine receptor M2 (Homo sapiens); assay: Binding affinity to human muscarinic acetylcholine receptor M2 expressed in live adherent CHOK9 cells at Kd in presence of 500-fold excess atropine after 2 hrs by liquid scintillation counting assay relative to control; type: cell-based; conditions: tested as the 3H-labelled form; outline: as §4
[7] = molecular target: T2, Muscarinic acetylcholine receptor M2 (Homo sapiens); assay: Binding affinity to human muscarinic acetylcholine receptor M2 expressed in CHOK9 cells assessed as association rate constant incubated up to 140 mins by liquid scintillation counting assay; type: cell-based; conditions: tested as the 3H-labelled form
[8] = molecular target: T1, Muscarinic acetylcholine receptor M2; assay: as §1, with “1” for “0.1”; type: functional, cell-based; outline: as §2
[9] = molecular target: T2, Muscarinic acetylcholine receptor M2 (Homo sapiens); assay: as §1, with “1” for “0.1”; type: functional, cell-based; outline: as §2
[10] = molecular target: T1, Muscarinic acetylcholine receptor M2; assay: as §1, with “10” for “0.1”; type: functional, cell-based; outline: as §2
[11] = molecular target: T2, Muscarinic acetylcholine receptor M2 (Homo sapiens); assay: as §1, with “10” for “0.1”; type: functional, cell-based; outline: as §2
[12] = molecular target: T1, Muscarinic acetylcholine receptor M2; assay: (§5) Displacement of [3H]NMS from human muscarinic acetylcholine receptor M2 expressed in CHOK9 cells after 3 hrs by liquid scintillation counting assay; type: cell-based
[13] = molecular target: T1, Muscarinic acetylcholine receptor M2; assay: Displacement of [3H]UNSW-MK259 from human muscarinic acetylcholine receptor M2 expressed in CHOK9 cells after 3 hrs by liquid scintillation counting assay; type: cell-based
[14] = molecular target: T2, Muscarinic acetylcholine receptor M2 (Homo sapiens); assay: Binding affinity to human muscarinic acetylcholine receptor M2 expressed in CHOK9 cells assessed as dissociation rate constant after 105 mins by liquid scintillation counting assay; type: cell-based; conditions: tested as the 3H-labelled form
[15] = molecular target: T2, Muscarinic acetylcholine receptor M2 (Homo sapiens); assay: Antagonist activity at human muscarinic acetylcholine receptor M2 expressed in HEK293 cells coexpressing HA tagged Galpha-protein qi5 assessed as inhibition of 0.3 uM carbachol-induced IP1 accumulation preincubated for 30 mins followed by carbachol addition measured after 1 hr by HTRF assay; type: functional, cell-based; outline: as §2
[16] = Chemical stability of the compound in PBS buffer at pH 7.4 after 48 hrs by HPLC analysis; type: physicochemical; conditions: pH 7.4, 48 h
Outline: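 Compound at 100 μM final (from 10 mM stock) in PBS pH 7.4 at 22 ± 1 °C; samples taken at 0, 24 and 48 h, mixed with acetonitrile/1% aq TFA 2:8, analysed by RP-HPLC at 220 nm.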

[17] = molecular target: T2, Muscarinic acetylcholine receptor M2 (Homo sapiens); assay: Binding affinity to human muscarinic acetylcholine receptor M2 expressed in CHOK9 cells assessed as dissociation half life after 105 mins by liquid scintillation counting assay; type: cell-based; conditions: tested as the 3H-labelled form
[18] = molecular target: T1, Muscarinic acetylcholine receptor M2; assay: Displacement of [3H]NMS from human muscarinic acetylcholine receptor M2
Outline: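 Competition binding at intact adherent CHO-K9 cells stably expressing human M2R. Cells were incubated with [3H]NMS 0.2 nM (final) and competitor for 3 h at 23 ± 1 °C in Leibovitz L-15 medium with 1% BSA. […] Curves were fitted by four-parameter logistic fits. Replicates: 3 to 9 independent experiments, each in triplicate.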

[19] = molecular target: T2, Muscarinic acetylcholine receptor M2 (Homo sapiens)
[20] = molecular target: T2, Muscarinic acetylcholine receptor M2 (Homo sapiens); assay: as §5; type: cell-based
[21] = molecular target: T1, Muscarinic acetylcholine receptor M2; assay: as §3; type: cell-based; outline: as §4
[22] = molecular target: T1, Muscarinic acetylcholine receptor M2; assay: Ratio of binding affinity to human muscarinic acetylcholine receptor M2 expressed in CHOK9 cells assessed as dissociation rate constant to binding affinity to human muscarinic acetylcholine receptor M2 expressed in CHOK9 cells assessed as association rate constant; type: cell-based
[23] = molecular target: T1, Muscarinic acetylcholine receptor M2; assay: Binding affinity to human muscarinic acetylcholine receptor M2 expressed in live adherent CHOK9 cells assessed as saturation binding after 2 hrs by liquid scintillation counting assay

- IC50 [1]: 33.9 nM
- inhibition [2]: Dose-dependent effect
- Ki [3]: 10.2 nM
- Activity [4]: inactive
- Bmax (disintegrations/minute) [5]: 780
- Activity [6]: < 5%
- K [7]: 217000 M⁻¹ s⁻¹
- IC50 [8]: 85.1 nM
- inhibition [9]: Dose-dependent effect
- IC50 [10]: 355 nM
- inhibition [11]: Dose-dependent effect
- Ki ([12]; read-out: pKi (converted)): 0.759 nM
- Ki [13]: 1.1 nM
- K [14]: 0.0091 min⁻¹
- inhibition [15]: Dose-dependent effect
- pKb [15]: 7.53
- Stability [16]: Stable
- T1/2 [17]: 1.18 h
SMILES: CCC(=O)NCCNC(=O)CCc1cn(CCCCC2CCN(CC(=O)N3c4ccccc4NC(=O)c4ccccc43)CC2)cn1

- Kd [21]: 0.87 nM
- Ki ([12]; read-out: Ki): 0.76 nM
- Kd [22]: 0.7 nM
- Kd [23]: 0.87 nM
SMILES: [3H]CC([3H])C(=O)NCCNC(=O)CCc1cn(CCCCC2CCN(CC(=O)N3c4ccccc4NC(=O)c4ccccc43)CC2)cn1 (configuration not stated)

The remaining lines, values behind:

SMILES: O=C1CCCN1CC#CCN1CCCC1 [OXOTREMORINE]
- Ki [3]: 10000 nM
- Ki [13]: 148 nM
- Ki [18]: 251 to 10000 nM

SMILES: Cc1c(Cl)c(OCC(=O)N2CCN(C)CC2)nc2sc(C(=O)NC3CC3)c(N)c12
- pKb [19]: 5.77

SMILES: O=C1Nc2ccccc2N(C(=O)CN2CCN(CC(=O)N3c4ccccc4NC(=O)c4ccccc43)CC2)c2ccccc21
- inhibition [20]: Active

From ChEMBL document CHEMBL4049434, “Radiolabeled Dibenzodiazepinone-Type Antagonists Give Evidence of Dualsteric Binding at the M2 Muscarinic Acetylcholine Receptor” (J Med Chem, 2017)
